Measurements reported in ChEMBL document CHEMBL1800025 (J Med Chem, 2011).
Calls of active or inactive are those of the source. No cut-off for these calls is given here.

Key:
[1] = molecular target: Serine/threonine-protein kinase pim-1 (Homo sapiens, UniProt P11309); test: Inhibition of human recombinant Pim1
Procedure, shortened: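 Kinase assayed in buffer C (25 mM Mops pH 7.2, 60 mM beta-glycerophosphate, 30 mM p-nitrophenylphosphate, 15 mM MgCl2, 5 mM EGTA, 1 mM DTT, 0.1 mM vanadate) with 1 mg/mL histone H1. DMSO controls.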

[2] = species on record: Sus scrofa; test: Inhibition of pig brain CK1 delta/epsilon using RRKHAAIGpSAYSITA as substrate at 10 uM
Procedure, shortened: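 Native CK1δ/ε from porcine brain, assayed in 3-fold diluted buffer C with 25 μM CKS peptide substrate. 15 μM ATP final, 30 C. Activity is percent of uninhibited control after blank subtraction, with DMSO controls. Inhibitor tested over a range of concentrations up to 10 μM.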

[3] = molecular target: Dual specificity protein kinase CLK3 (Mus musculus, UniProt O35492); test: Inhibition of mouse recombinant GST-tagged CLK3 using GRSRSRSRSRSR as substrate
Procedure, shortened: (§1)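 Mouse GST-fusion CLK1 or CLK3 expressed in E. coli. Assay buffer A (Tris-HCl pH 7.5, MgCl2, EGTA, DTT, heparin) plus 0.15 mg/mL BSA. RS peptide 1 μg/assay, 15 μM ATP final, 30 C. Blank subtracted; activity expressed as percent of activity without inhibitor. DMSO controls. Concentration range up to 10 μM.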

[4] = molecular target: Dual specificity tyrosine-phosphorylation-regulated kinase 1A (Rattus norvegicus, UniProt Q63470); test: Inhibition of rat recombinant GST-tagged DYRK1A using KKISGRLSPIMTEQ as substrate and [gamma32]-ATP after 30 mins by scintillation counting
Procedure, shortened: (§2)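 GST fusion kinases expressed in E. coli and purified on glutathione-agarose; DYRK1A is rat, DYRK2 is human. Assay buffer A (25 mM Tris-HCl pH 7.5, 10 mM MgCl2, 1 mM EGTA, 1 mM DTT, 50 μg/mL heparin) plus 0.15 mg/mL BSA. Product captured on P81 paper, washed in 1% phosphoric acid, scintillation counted. Activity expressed as percent of uninhibited control.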

[5] = molecular target: Dual specificity protein kinase CLK1 (Mus musculus, UniProt P22518); test: Inhibition of mouse recombinant GST-tagged CLK1 using GRSRSRSRSRSR as substrate; procedure, shortened: as §1
[6] = molecular target: T1, Dual specificity tyrosine-phosphorylation-regulated kinase 2 (Homo sapiens, UniProt Q92630); test: Inhibition of human recombinant GST-tagged DYRK2 using KKISGRLSPIMTEQ as substrate and [gamma32]-ATP after 30 mins by scintillation counting; procedure, shortened: as §2
T1 sequence (Q92630 whole entry): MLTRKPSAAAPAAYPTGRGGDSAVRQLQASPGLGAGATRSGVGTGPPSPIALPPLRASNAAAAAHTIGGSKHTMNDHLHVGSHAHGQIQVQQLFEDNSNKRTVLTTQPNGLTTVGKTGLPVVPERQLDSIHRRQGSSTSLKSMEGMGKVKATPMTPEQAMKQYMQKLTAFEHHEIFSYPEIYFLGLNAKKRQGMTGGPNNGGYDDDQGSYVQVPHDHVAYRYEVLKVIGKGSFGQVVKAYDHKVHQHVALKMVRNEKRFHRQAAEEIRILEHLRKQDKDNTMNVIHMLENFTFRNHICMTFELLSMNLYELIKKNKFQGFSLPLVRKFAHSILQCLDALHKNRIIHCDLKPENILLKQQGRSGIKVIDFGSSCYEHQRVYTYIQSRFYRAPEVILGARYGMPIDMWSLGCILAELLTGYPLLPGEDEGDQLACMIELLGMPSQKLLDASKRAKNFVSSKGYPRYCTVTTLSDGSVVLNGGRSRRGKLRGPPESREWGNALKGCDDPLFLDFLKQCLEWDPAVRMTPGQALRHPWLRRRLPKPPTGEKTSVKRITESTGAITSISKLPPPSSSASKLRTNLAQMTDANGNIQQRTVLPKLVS

[7] = molecular target: Glycogen synthase kinase-3 alpha/beta (Sus scrofa); test: Inhibition of pig brain GSK-3alpha/beta
[8] = tested on: Cyclin-dependent kinase 5/p25 (Homo sapiens); test: Inhibition of human recombinant CDK5/p25 at 10 uM

Chain of Dual specificity protein kinase CLK3 (O35492 whole entry, the tested form may be a part): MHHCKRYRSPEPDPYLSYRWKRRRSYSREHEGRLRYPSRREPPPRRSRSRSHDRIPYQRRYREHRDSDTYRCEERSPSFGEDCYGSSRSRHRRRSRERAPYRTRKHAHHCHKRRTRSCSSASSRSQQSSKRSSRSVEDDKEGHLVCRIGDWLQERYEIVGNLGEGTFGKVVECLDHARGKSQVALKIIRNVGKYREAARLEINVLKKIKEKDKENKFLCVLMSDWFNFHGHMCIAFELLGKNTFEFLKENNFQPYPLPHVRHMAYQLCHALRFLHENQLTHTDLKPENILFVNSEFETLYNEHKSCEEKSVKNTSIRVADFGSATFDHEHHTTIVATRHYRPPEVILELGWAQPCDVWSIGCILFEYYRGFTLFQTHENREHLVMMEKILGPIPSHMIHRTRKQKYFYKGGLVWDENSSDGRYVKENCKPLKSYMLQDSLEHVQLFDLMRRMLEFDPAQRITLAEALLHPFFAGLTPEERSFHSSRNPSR
Chain of Dual specificity protein kinase CLK1 (P22518 whole entry): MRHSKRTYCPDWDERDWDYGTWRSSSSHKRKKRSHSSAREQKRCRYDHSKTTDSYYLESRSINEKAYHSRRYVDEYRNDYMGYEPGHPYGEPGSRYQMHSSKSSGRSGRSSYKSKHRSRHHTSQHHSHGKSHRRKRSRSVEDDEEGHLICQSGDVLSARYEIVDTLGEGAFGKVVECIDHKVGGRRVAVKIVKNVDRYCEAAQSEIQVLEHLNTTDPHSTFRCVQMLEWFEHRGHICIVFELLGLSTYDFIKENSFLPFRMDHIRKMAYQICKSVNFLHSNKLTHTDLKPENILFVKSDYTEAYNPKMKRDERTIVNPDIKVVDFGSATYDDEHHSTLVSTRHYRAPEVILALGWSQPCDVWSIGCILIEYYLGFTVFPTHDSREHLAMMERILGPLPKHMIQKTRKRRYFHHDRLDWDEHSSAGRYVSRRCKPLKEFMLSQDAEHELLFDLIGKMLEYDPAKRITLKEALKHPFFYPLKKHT
Chain of Serine/threonine-protein kinase pim-1 (P11309 whole entry): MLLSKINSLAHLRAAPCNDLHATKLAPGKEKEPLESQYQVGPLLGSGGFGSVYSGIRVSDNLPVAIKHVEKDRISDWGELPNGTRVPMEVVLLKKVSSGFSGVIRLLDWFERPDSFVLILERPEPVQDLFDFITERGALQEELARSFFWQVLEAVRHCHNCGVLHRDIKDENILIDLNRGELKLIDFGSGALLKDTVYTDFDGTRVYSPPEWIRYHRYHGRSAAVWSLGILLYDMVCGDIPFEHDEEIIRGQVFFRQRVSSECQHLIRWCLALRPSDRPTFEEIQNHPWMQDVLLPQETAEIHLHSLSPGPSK

| Structure (SMILES) | IC50 [1] [nM] | inhibition [2] | IC50 [3] [nM] | IC50 [4] [nM] | IC50 [5] [nM] | IC50 [6] [nM] | IC50 [7] [nM] | inhibition [8] |
| --- | --- | --- | --- | --- | --- | --- | --- | --- |
| CC(C)CCNC1=N/C(=C\c2ccc3c(c2)OCO3)C(=O)N1C | 2100 | inactive | 960 | 460 | 160 | 560 | 2000 | inactive |
| COc1ccc(NC2=N/C(=C\c3ccc4c(c3)OCO4)C(=O)N2C)cc1 | 4100 | inactive | > 10000 | 240 | 450 | 510 | 700 | inactive |
| CCOC(=O)C(=O)NC1=N/C(=C\c2ccc3c(c2)OCO3)C(=O)N1C | 7000 | inactive | > 10000 | 6100 | 3100 | 6500 | > 10000 | inactive |
| CC(C)CNC1=N/C(=C\c2ccc3c(c2)OCO3)C(=O)N1C | 2000 | inactive | 900 | 170 | 120 | 210 | 3100 | inactive |
| CN1C(=O)/C(=C/c2ccc3c(c2)OCO3)N=C1NCCN1CCOCC1 | 6200 | inactive | 8000 | 1200 | 80 | 1600 | 4000 | inactive |
| CCNC1=N/C(=C\c2ccc3c(c2)OCO3)C(=O)N1 | 3100 | inactive | 3700 | 410 | 400 | 160 | 2400 | inactive |
| C=CCNC1=N/C(=C\c2ccc3c(c2)OCO3)C(=O)N1C | 4200 | inactive | 880 | 440 | 200 | 620 | 1600 | inactive |
| O=C1NC(Nc2ccc(O)cc2)=N/C1=C\c1ccc2c(c1)OCO2 | 1200 | inactive | 520 | 96 | 60 | 60 | – | – |
| CCNC1=N/C(=C\c2ccc3c(c2)OCO3)C(=O)N1C | 7200 | inactive | 2100 | 580 | 170 | 640 | 16000 | inactive |
| CCCNC1=N/C(=C\c2ccc3c(c2)OCO3)C(=O)N1 | 2500 | inactive | 2200 | 240 | 130 | 120 | 7300 | inactive |
| CC(C)NC1=N/C(=C\c2ccc3c(c2)OCO3)C(=O)N1C | 4000 | inactive | 2000 | 390 | 260 | 530 | – | – |
| O=C1NC(NCC2CC2)=N/C1=C\c1ccc2c(c1)OCO2 | 1500 | inactive | 610 | 100 | 83 | 47 | 4700 | inactive |
| CN1C(=O)/C(=C/c2ccc3c(c2)OCO3)N=C1Nc1ccc2c(c1)OCO2 | > 10000 | inactive | > 10000 | 400 | 160 | 100 | 5800 | inactive |
| CN1C(=O)/C(=C/c2ccc3c(c2)OCO3)N=C1NCc1ccccc1 | 3700 | inactive | 940 | 380 | 200 | 560 | > 10000 | inactive |
| CN1C(=O)/C(=C/c2ccc3c(c2)OCO3)N=C1NCCO | > 10000 | inactive | > 10000 | 7000 | 120 | 10000 | 1300 | inactive |
| CN1C(=O)/C(=C/c2ccc3c(c2)OCO3)N=C1NCCN | 3100 | inactive | 5000 | 910 | 190 | 710 | 910 | inactive |

Continued, in another order:

| IC50 [1] [nM] | inhibition [2] | IC50 [3] [nM] | IC50 [4] [nM] | IC50 [5] [nM] | IC50 [6] [nM] | Structure (SMILES) | IC50 [7] [nM] | inhibition [8] |
| --- | --- | --- | --- | --- | --- | --- | --- | --- |
| 300 | inactive | > 10000 | 3700 | 140 | 6000 | CN1C(=O)/C(=C/c2ccc3c(c2)OCO3)N=C1NC1CCCC1 | – | – |
| 5000 | inactive | 360 | 66 | 170 | 40 | O=C1NC(Nc2ccc3c(c2)OCO3)=N/C1=C\c1ccc2c(c1)OCO2 | – | – |
| 9000 | inactive | > 10000 | 170 | 320 | 61 | Cc1ccc(NC2=N/C(=C\c3ccc4c(c3)OCO4)C(=O)N2)cc1 | – | – |
| 6100 | inactive | 7000 | 2100 | 140 | 2000 | CN1C(=O)/C(=C/c2ccc3c(c2)OCO3)N=C1NCCCCCO | – | – |
| > 10000 | inactive | 3100 | 570 | 73 | 770 | COCCNC1=N/C(=C\c2ccc3c(c2)OCO3)C(=O)N1C | – | – |
| 590 | inactive | > 10000 | 3200 | 230 | 3300 | CN1C(=O)/C(=C/c2ccc3c(c2)OCO3)N=C1NCc1ccc2c(c1)OCO2 | – | – |
| 6500 | inactive | 3900 | 280 | 233 | 470 | CN1C(=O)/C(=C/c2ccc3c(c2)OCO3)N=C1NCCCO | – | – |
| 4000 | inactive | 3900 | 440 | 1000 | 1100 | CN1C(=O)/C(=C/c2ccc3c(c2)OCO3)N=C1Nc1ccc(O)cc1 | – | – |
| 3500 | inactive | 3200 | 2100 | 770 | 2200 | CNC1=N/C(=C\c2ccc3c(c2)OCO3)C(=O)N1C | – | – |
| 4500 | inactive | 1200 | 540 | 310 | 550 | CCCNC1=N/C(=C\c2ccc3c(c2)OCO3)C(=O)N1C | – | – |
| 2600 | inactive | 4600 | 310 | 84 | 460 | CN1C(=O)/C(=C/c2ccc3c(c2)OCO3)N=C1Nc1ccccc1 | – | – |
| > 10000 | inactive | > 10000 | 3100 | 2400 | 5100 | CC(=O)NC1=N/C(=C\c2ccc3c(c2)OCO3)C(=O)N1C | – | – |
| > 10000 | inactive | 10000 | 110 | 830 | 80 | COc1ccc(NC2=N/C(=C\c3ccc4c(c3)OCO4)C(=O)N2)cc1 | – | – |
| 4600 | inactive | 1100 | 500 | 130 | 610 | CCCCNC1=N/C(=C\c2ccc3c(c2)OCO3)C(=O)N1C | – | – |
